Data set [1] has as its system Mus musculus. The experiment in a line: Antiinflammatory activity in mouse assessed as inhibition of LPS-induced TNFalpha upregulation at 0.0025 ug, sc measured 2 hrs after LPS challenge. The format is functional. In short, it runs like this:
(§1)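 Murine sublethal endotoxemia: LPS given intraperitoneally, with serum TNF-α measured 2 h after the LPS injection as the end point. Compound was given subcutaneously or orally. Vehicle was 0.6% DMSO and 1% carboxymethylcellulose (final concentrations) in sterile water. Effect is reported as % relative to control.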

Data set [2] relates to Mus musculus. The experiment in a line: Antiinflammatory activity in mouse assessed as inhibition of LPS-induced TNFalpha upregulation at 0.0075 mg, sc measured 2 hrs after LPS challenge. The format is functional. Summed up: as §1
Data set [3] deals with Mus musculus. Description: Antiinflammatory activity in mouse assessed as inhibition of LPS-induced TNFalpha upregulation at 0.0025 mg, sc measured 2 hrs after LPS challenge. The format is functional. Summed up: as §1
Data set [4] is described as follows: Volume of distribution at steady state in Sprague-Dawley rat at 1 mg/kg, iv administered as single dose. The format is ADME, organism-based. More on the design: dose 1 mg/kg, route intravenous. Conditions: in vivo, read-out: Vdss. Summed up: (§2)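 Male Sprague-Dawley rats, three per compound, receive a single intravenous dose in 5% DMSO in 0.9% saline. Food and water are given ad libitum. Plasma is taken at 5, 15, 30, 60, 120, 180, 240 and 480 min. Drug is measured by LC/MS/MS after extraction with 0.1% formic acid in acetonitrile. The curve is back-extrapolated to time zero assuming an initial volume of 0.26 L/kg.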

The target in data set [5] is C-C chemokine receptor type 5 (Homo sapiens) (UniProt P51681). Description: Antagonist activity at CCR5 in human THP1 cells assessed as inhibition of CCL5-induced chemotaxis at 0.1 nM after 2 hrs by microtiter format trans-well migration assay. The data set is classed as functional, cell-based. Conditions: THP-1. Summed up:
(§3)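 Microtiter trans-well migration assay in Gey's balanced salt solution with 1 mg/mL endotoxin-free BSA, no fetal calf serum. Migration ran 2 h at 37 °C. Compounds dissolved in DMSO and added to both top and bottom compartments, final DMSO 1%.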

For data set [6], the system named is Mus musculus. Description: Antiinflammatory activity in mouse assessed as inhibition of LPS-induced TNFalpha upregulation at 0.0025 mg, po measured 2 hrs after LPS challenge. The data set is classed as functional. Summed up: as §1
The nature of data set [7]: Half life in Sprague-Dawley rat at 3 mg/kg, po administered as single dose. Further details: dose 3 mg/kg, route oral. The data set is classed as ADME, organism-based. Particulars: in vivo. Summed up:
(§4)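 Male Sprague-Dawley rats, three per compound, receive a single oral dose by gavage in 1% carboxymethylcellulose in 0.9% saline, with food and water ad libitum. Plasma is sampled from 5 to 480 min and drug is quantified by positive-mode LC/MS/MS after acetonitrile/formic acid extraction. The lower limit of quantitation is about 2 ng/mL. Exposure is AUC(0→t) by the linear/log trapezoidal rule, and F is oral fractional bioavailability.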

The nature of data set [8]: Half life in Sprague-Dawley rat at 1 mg/kg, iv administered as single dose. The data set is classed as ADME, organism-based. Further details: dose 1 mg/kg, route intravenous. Conditions: in vivo. In short, it runs like this: as §2
Data set [9] addresses C-C chemokine receptor type 2 (Homo sapiens) (UniProt P41597). Description: Antagonist activity at CCR2 in human THP1 cells assessed as inhibition of CCL2-induced chemotaxis at 0.01 nM after 2 hrs by microtiter format trans-well migration assay. The format is functional, cell-based. Conditions: THP-1. In short, it runs like this:
as §3

Data set [10] deals with Mus musculus. The experiment in a line: Antiinflammatory activity in mouse assessed as inhibition of LPS-induced TNFalpha upregulation at 0.025 ug, sc measured 2 hrs after LPS challenge. The data set is classed as functional. Summed up:
as §1

Data set [11] concerns the target C-C chemokine receptor type 2 (Homo sapiens) (UniProt P41597). Description: Antagonist activity at CCR2 in human THP1 cells assessed as inhibition of CCL2-induced chemotaxis at 1 nM after 2 hrs by microtiter format trans-well migration assay. The data set is classed as functional, cell-based. Conditions: THP-1. Summed up:
as §3

Another data set relates to THP-1. The experiment in a line: Endogenous chemoattractant activity at human THP1 cells assessed as cell migration at 0.001 nM after 2 hrs by microtiter format trans-well migration assay. The data set is classed as functional.
For data set [12], the target named is C-X-C chemokine receptor type 4 (Homo sapiens) (UniProt P61073). Description: Antagonist activity at CXCR4 in human THP1 cells assessed as inhibition of CXCL12-induced chemotaxis at 100 nM after 2 hrs by microtiter format trans-well migration assay. The data set is classed as functional, cell-based. Particulars: THP-1. Summed up:
as §3

For data set [13] the target is unchanged. Description: Antagonist activity at CXCR4 in human THP1 cells assessed as inhibition of CXCL12-induced chemotaxis at 1 nM after 2 hrs by microtiter format trans-well migration assay. Conditions: THP-1. The data set is classed as functional, cell-based. Summed up:
as §3

Data set [14] can be described thus: Cmax in Sprague-Dawley rat at 3 mg/kg, po administered as single dose. The format is ADME, organism-based. Further details: dose 3 mg/kg, route oral. Conditions: in vivo. Summed up: as §4

Sequence of C-C chemokine receptor type 2 (Homo sapiens) (P41597 whole entry, looked up): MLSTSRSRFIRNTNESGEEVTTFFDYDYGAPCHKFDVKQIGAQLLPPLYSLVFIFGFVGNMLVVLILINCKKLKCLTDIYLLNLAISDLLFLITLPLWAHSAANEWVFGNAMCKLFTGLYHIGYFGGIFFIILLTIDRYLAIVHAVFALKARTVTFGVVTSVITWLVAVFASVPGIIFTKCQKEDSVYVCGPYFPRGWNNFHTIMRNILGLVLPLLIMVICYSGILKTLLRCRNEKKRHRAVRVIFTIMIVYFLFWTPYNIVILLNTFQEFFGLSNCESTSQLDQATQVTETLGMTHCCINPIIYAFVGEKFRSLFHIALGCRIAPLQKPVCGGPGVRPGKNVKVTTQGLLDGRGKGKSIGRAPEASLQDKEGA
Sequence of C-X-C chemokine receptor type 4 (Homo sapiens) (P61073 whole entry): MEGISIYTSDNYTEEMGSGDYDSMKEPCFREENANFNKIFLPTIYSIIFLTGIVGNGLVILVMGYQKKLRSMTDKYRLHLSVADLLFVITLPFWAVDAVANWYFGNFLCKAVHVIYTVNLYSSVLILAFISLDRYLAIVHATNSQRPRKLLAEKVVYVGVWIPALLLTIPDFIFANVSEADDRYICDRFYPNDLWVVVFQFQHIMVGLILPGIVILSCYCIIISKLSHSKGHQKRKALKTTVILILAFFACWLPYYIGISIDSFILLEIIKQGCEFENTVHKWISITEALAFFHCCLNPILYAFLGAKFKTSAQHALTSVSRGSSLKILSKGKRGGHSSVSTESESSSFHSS
Sequence of C-C chemokine receptor type 5 (Homo sapiens) (P51681 whole entry, looked up): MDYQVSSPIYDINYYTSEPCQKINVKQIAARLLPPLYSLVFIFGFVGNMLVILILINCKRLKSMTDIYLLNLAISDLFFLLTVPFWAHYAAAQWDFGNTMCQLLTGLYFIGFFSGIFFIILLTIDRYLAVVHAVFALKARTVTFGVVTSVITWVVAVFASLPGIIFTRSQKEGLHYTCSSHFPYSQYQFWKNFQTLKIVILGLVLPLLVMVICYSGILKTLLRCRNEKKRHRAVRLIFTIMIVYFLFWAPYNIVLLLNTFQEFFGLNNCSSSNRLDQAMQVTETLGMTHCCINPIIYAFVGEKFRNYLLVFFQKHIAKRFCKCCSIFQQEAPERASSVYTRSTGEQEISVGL

As for `CCCCCCCCCCC(C)(C)C(=O)N[C@H]1CCCCNC1=O`, the “inhibition (INH)” value is reported as 29% in the data set with Mus musculus [1]; 63% in the data set on Mus musculus [2]; 57% in the data set with Mus musculus [3]; 0% in the data set on Mus musculus [6]; 67% in the data set with Mus musculus [10]. Further, the Vd in data set [4] was determined as 2 L/kg. Further, the inhibition in data set [5] is 16.5%; in [9], 12%; in data set [11], 81%; in data set [12] it was 111%; in data set [13], 99%. In addition, the half-life in [7] came out at 1.7 h; in data set [8], 0.767 h. In addition, the Activity with THP-1 was 4282%. The peak level in [14] (Cmax) was 60 ng/mL.

Source of the values: ChEMBL document CHEMBL1136923, “Highly potent, orally available anti-inflammatory broad-spectrum chemokine inhibitors” (J Med Chem, 2009).
